The values below come from ChEMBL document CHEMBL4028890, “A Positive Allosteric Modulator of the Serotonin 5-HT2C Receptor for Obesity” (J Med Chem, 2017).

Activity calls are given as the source filed them. No cut-off for these calls is given here.

The first assay deals with T1, 5-hydroxytryptamine receptor 2C (Homo sapiens) (UniProt P28335).
T1 sequence (whole entry): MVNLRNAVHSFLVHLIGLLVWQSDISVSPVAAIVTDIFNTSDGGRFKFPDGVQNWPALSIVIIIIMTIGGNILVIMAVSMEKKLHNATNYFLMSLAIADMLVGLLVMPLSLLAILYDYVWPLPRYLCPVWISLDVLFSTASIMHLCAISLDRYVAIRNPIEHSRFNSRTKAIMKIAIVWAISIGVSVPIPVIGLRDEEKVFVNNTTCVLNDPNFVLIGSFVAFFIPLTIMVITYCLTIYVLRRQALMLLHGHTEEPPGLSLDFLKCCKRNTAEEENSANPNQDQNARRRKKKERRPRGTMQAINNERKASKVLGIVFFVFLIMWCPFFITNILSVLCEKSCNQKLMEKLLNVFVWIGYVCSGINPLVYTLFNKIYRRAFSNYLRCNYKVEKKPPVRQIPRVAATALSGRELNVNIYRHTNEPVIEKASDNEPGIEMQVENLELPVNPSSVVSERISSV
As to the kind of experiment: Positive allosteric modulation of human 5-HT2C receptor expressed in human HeLa-K1 cells assessed as potentiation of 5-HT-induced inositol monophosphate release at 10 uM after 20 mins by HTRF assay relative to control. Type of assay: functional, cell-based. The method, boiled down:
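IP-One HTRF assay in CHO-K1 cells (human 5-HT2A, 5-HT2B) or HeLa-K1 cells (human 5-HT2C), seeded and grown 24 h at 37 °C. Test compound and/or 5-HT added in stimulation buffer, then 20 min at 37 °C before IP1 read-out. Data normalized to 5-HT maximal effect and fitted by nonlinear regression. Triplicates, mean ± SD.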
On the technique in general: Time-resolved FRET reads energy transfer from a long-lived donor to a nearby acceptor.
Turning to `Clc1ccc(Cn2cc(CNc3cccnc3)c3ccccc32)cc1`, the Activity turned out to be 13%.
Still for that read-out and setting: the result for `Brc1ccccc1Cn1cc(CNc2cccnc2)c2ccccc21` reads 0%; that for `c1ccc(Cn2cc(CNc3ccncn3)c3ccccc32)cc1`, 0%.
Still for that read-out and setting: the result for `Cc1cccc(Cn2cc(CNc3cccnc3)c3ccccc32)c1` reads 27%; that for `Fc1ccccc1Cn1cc(CNc2cccnc2)c2ccccc21`, 6%; that for `c1ccc(Cn2cc(CNc3cccnc3)c3ccccc32)nc1`, 0%.
Still for that read-out and setting: the result for `Cc1ccncc1NCc1cn(Cc2ccccc2)c2ccccc12` reads 21%.
On to `Fc1cc(Cl)ccc1Cn1cc(CNc2cccnc2)c2ccccc21`, for which the Activity was found to be 9%.
The same measure, in the same setting: in the case of `c1ccc(Cn2cc(CNc3ccnnc3)c3ccccc32)cc1` it was 0%; in that of `Cc1ncccc1NCc1cn(Cc2ccccc2)c2ccccc12`, 0%; in that of `N#Cc1ccccc1Cn1cc(CNc2cccnc2)c2ccccc21`, 7%.
The same measure, in the same setting: in the case of `COc1ccc(Cn2cc(CNc3cccnc3)c3ccccc32)cc1` it was 6%.
Still for that read-out and setting: in the case of `FC(F)(F)c1ccccc1Cn1cc(CNc2cccnc2)c2ccccc21` it was 9%.
As for `c1ccc(Cn2cc(CNc3cccnn3)c3ccccc32)cc1`, the Activity was 9%.
Still for that read-out and setting: in the case of `c1cncc(NCc2cn(Cc3ccncc3)c3ccccc23)c1` it was 9%; in that of `Brc1ccc(Cn2cc(CNc3cccnc3)c3ccccc32)cc1`, 6%; in that of `c1ccc(Cn2cc(CNc3ncccn3)c3ccccc32)cc1`, 0%.
On to `Cc1ccc(Cn2cc(CNc3cccnc3)c3ccccc32)cc1`, for which the Activity is 24%.
`N#Cc1cccc(Cn2cc(CNc3cccnc3)c3ccccc32)c1`: the Activity was found to be 22%.
Still for that read-out and setting: in the case of `c1ccc(Cn2cc(CNc3cnccn3)c3ccccc32)cc1` it was 0%; in that of `Clc1cccc(Cn2cc(CNc3cccnc3)c3ccccc32)c1`, 26%; in that of `Brc1cccc(Cn2cc(CNc3cccnc3)c3ccccc32)c1`, 7%.
`COc1ccccc1Cn1cc(CNc2cccnc2)c2ccccc21`: the Activity came to 0%.
Still for that read-out and setting: in the case of `FC(F)(F)c1ccc(Cn2cc(CNc3cccnc3)c3ccccc32)cc1` it was 8%; in that of `FC(F)(F)c1cccc(Cn2cc(CNc3cccnc3)c3ccccc32)c1`, 0%; in that of `Fc1ccc(Cn2cc(CNc3cccnc3)c3ccccc32)c(F)c1`, 9%.
Same read-out and setting: the result for `c1cncc(NCc2cn(CC3CC3)c3ccccc23)c1` reads 0%; that for `c1ccc(Cn2cc(CNc3ccccn3)c3ccccc32)cc1`, 25%.
Still for that read-out and setting: the result for `N#Cc1ccc(Cn2cc(CNc3cccnc3)c3ccccc32)cc1` reads 7%; that for `Fc1ccc(Cn2cc(CNc3cccnc3)c3ccccc32)cc1`, 9%; that for `c1ccc(Cn2cc(CNc3cncnc3)c3ccccc32)cc1`, 20%.
Take `COc1cccc(Cn2cc(CNc3cccnc3)c3ccccc32)c1`: the Activity was 0%.
Still for that read-out and setting: in the case of `Cc1ccccc1Cn1cc(CNc2cccnc2)c2ccccc21` it was 7%.
On the same count and under the same terms, in the case of `Clc1ccccc1Cn1cc(CNc2cccnc2)c2ccccc21` it was 7%; in that of `Fc1cccc(Cn2cc(CNc3cccnc3)c3ccccc32)c1`, 22%.
On the same count and under the same terms, in the case of `c1cncc(Cn2cc(CNc3cccnc3)c3ccccc32)c1` it was 25%.

The subject of the next assay is Rattus norvegicus. As to the kind of experiment: Antiobesity activity in Wistar rat assessed as reduction in food intake at 2 mg/kg, ip measured up to 4 hrs. Type of assay: functional, organism-based. The method, boiled down: (§1)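 Male Wistar rats, 200−250 g, aged 10−12 weeks, food-deprived 16 h before refeeding. Compound given ip in sterile saline; food and water intake measured at 30, 60, 120 and 240 min after food presentation. Where used, antagonist (3 mg/kg, ip) or other pretreatments were injected 30 min before the compound. Mean ± SEM, at least eight rats per group.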
Regarding `O=C1Nc2cc(Cl)c(Cl)cc2N2CCNC[C@H]12`, the outcome was Active.

The next assay concerns Rattus norvegicus. Nature of the assay: Antiobesity activity in Wistar rat assessed as reduction in food intake at 2 mg/kg, ip after 4 hrs. The format is functional, organism-based. The method, boiled down:
as §1
With `O=C1Nc2cc(Cl)c(Cl)cc2N2CCNC[C@H]12`, the outcome was inactive.

Another assay concerns Rattus norvegicus. Nature of the assay: Antiobesity activity in Wistar rat assessed as reduction in food intake at 2 mg/kg, ip after 4 hrs in presence of 5-HT2C antagonist SB-242084. Type of assay: functional, organism-based. The method, boiled down: as §1
For the molecule `O=C1Nc2cc(Cl)c(Cl)cc2N2CCNC[C@H]12`, the result was inactive.
